# AHR activator – AHR activators, primary screen, cell-based, luminescence, luciferase reporter, human; activation, % at 5 µM; Aryl hydrocarbon receptor (Homo sapiens), P35869; AID 2796, 2010; 320,000 tested, 2.5% active; AHR-responsive luciferase reporter cells; in the data active = activation above about 47%
# Target sequence (P35869 whole entry, looked up): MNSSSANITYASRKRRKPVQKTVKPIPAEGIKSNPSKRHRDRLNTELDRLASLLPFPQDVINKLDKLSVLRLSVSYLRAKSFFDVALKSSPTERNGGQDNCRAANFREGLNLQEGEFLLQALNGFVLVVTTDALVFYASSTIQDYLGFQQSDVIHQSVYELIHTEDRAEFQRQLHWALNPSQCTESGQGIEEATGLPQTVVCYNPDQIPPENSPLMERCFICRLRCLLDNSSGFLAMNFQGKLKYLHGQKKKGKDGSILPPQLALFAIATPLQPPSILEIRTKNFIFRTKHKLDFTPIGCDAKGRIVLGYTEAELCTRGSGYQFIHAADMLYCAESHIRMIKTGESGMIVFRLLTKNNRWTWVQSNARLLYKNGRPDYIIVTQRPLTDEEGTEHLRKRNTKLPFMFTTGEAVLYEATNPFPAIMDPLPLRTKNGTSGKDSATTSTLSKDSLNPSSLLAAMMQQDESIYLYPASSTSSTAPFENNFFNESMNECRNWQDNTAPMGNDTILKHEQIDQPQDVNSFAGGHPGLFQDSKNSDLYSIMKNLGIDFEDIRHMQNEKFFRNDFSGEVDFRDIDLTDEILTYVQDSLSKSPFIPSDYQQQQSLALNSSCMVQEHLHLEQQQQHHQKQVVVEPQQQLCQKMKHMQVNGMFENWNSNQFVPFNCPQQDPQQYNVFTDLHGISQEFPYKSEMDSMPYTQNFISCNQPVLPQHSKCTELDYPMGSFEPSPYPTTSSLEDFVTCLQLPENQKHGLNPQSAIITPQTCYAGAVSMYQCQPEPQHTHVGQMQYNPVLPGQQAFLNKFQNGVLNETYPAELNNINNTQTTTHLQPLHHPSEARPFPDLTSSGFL
# SR-BI HDL uptake – inhibitors of SR-BI mediated HDL lipid uptake, primary screen, ldlA[mSR-BI] cells, fluorescence, single point. 320,000 tested, 0.96% active. Scavenger receptor class B member 1 (Mus musculus), Q61009. AID 488896, 2010. ldlA[mSR-BI] CHO cells, DiI-HDL uptake fluorescence, 3 h. inhibition, % at 12.5 µM;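 active = mean replicate inhibition of at least 70% and a set share of replicates each scoring 70 or more; inconclusive = meets just one of the two criteria; inactive = fails both criteria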
# FXN GAA850 act – FXN promoter activators, primary screen, cell-based, luciferase luminescence, HEK293 lucGAA850; HEK293 lucGAA850 FXN promoter luciferase reporter, 24 h; percent of 10 µM SAHA response; activation, % at 6 µM; 360,000 tested, 0.56% active;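 active = activation above the average of all compounds screened plus 3 SD, cutoff fixed separately per campaign, cut at about 7.5% in these data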
# JMJD2C inh – inhibitors of GASC-1 histone demethylase, primary screen, biochemical, fluorescence, DELFIA europium; Lysine-specific demethylase 4C (Homo sapiens), Q9H3R0; GST-JMJD2C(1-420) H3K9me3 demethylation; inhibition, % at 2.35 µM; 330,000 tested, 0.069% active; AID 2099, 2009;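 active = more than half of a compound's replicate wells show inhibition beyond 50%, single wells judged on their own value; inconclusive = some, but no more than half, of replicates pass 50% inhibition; inactive = no replicate passes 50% inhibition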;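 note: signal counts dimethyl H3K9 product captured on neutravidin plate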
# SR-BI DiI-HDL act – activators of SR-BI mediated DiI-HDL uptake, primary screen, ldlA[mSR-BI] CHO cells, DiI fluorescence; 3 h; 100 = double the neutral-control signal; activation, % at 12.5 µM; 320,000 tested, 0.096% active; AID 504775, 2011;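 active = mean replicate activation of at least 60% and every replicate at or above 60%; inconclusive = mean or all-replicate condition met, but not both; inactive = mean below 60% and not all replicates reaching 60%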
#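 Assay system: CHO ldlA[mSR-BI] cells, LDL receptor-null, SR-BI overexpressing; medium: Ham's F12 with 0.5% BSA, HEPES 25 mM, pH 7.4; also added: DiI-HDL 10 µg/mL; timing: 3 h uptake period with compound, 37 °C; signal: DiI fluorescence, bottom read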
# AHR act confirm – AHR activators, confirmation, cell-based, luminescence, luciferase reporter, human; AID 2845, 2010; human cells, AHR-responsive luciferase reporter; activation, % at 9 µM; shares compounds with AHR activator; 2,300 tested, 87% active; in the data active = activation above about 49%;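 note: HepG2 hepatoma cells carrying a DRE-driven firefly luciferase reporter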
# PXR act counter – human PXR activators, counter-screen for AHR activator project, cell-based, luciferase luminescence. activation, % at 11.6 µM. cell-based PXR reporter. shares compounds with AHR activator. 2,300 tested, 88% active; in the data active = activation above about 11%;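 note: human hepatoma DPX-2 cells expressing full-length human PXR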
# Numbers stand for hits; . = inactive; ? = inconclusive; / = no result shown. In the library only some 3.7% were active in any assay of this set; here they are far more common.
SMILES,AHR activator,SR-BI HDL uptake,FXN GAA850 act,JMJD2C inh,SR-BI DiI-HDL act,others
CC1CC(C)CN(C(=O)COC(=O)c2cn(C)c3ccccc23)C1 (stereo not given),.,.,.,.,.,
Cc1ccc(NC(=O)[C@@H](NC(=O)N2C[C@H]3C[C@@H](C2)c2cccc(=O)n2C3)C(C)C)cc1,.,.,.,.,.,
O=C1NC(=O)N(Cc2ccco2)C(=O)/C1=C/c1cccn1CCOc1ccccc1Cl,.,.,.,.,.,
C=C1C(=O)O[C@@H]2C[C@@H](C)[C@H]3C=CC(=O)[C@]3(O)C[C@@H]12,.,.,13.9,.,.,
Cc1ccc(N=C(N(C)C)P(=O)(N(C)C)N(C)C)cc1,.,.,.,.,.,
CN(C)C1C(=O)C(C(N)=O)=C(O)C2(O)C(=O)C3=C(O)c4c(O)cccc4C(C)(O)C3CC12 (stereo not given),.,.,17.3,.,.,
CCc1cc(=O)oc2c(C)c(OCC(=O)N3C[C@H]4C[C@@H](C3)c3cccc(=O)n3C4)ccc12,.,.,.,?,.,
c1ccc(C2=NP(N3CCOCC3)(N3CCOCC3)=NC(N3CCOCC3)=N2)cc1,/,/,/,.,/,
CCn1cc(C(=O)N2CCCCC2)c2ccccc21,.,.,.,.,.,
COC(=O)C1=C(c2ccc(OCc3ccccc3)cc2)C[C@@H]2CC[C@H]1N2C(=O)NCc1ccccc1C(F)(F)F,/,/,.,/,/,
O=C1OCCC1C(=O)c1ccccc1 (stereo not given),/,/,.,/,/,
O=C1NC(c2cccnc2)Nc2sc3c(c21)CCCC3 (stereo not given),56.1,.,.,.,.,
COC(=O)CCCCC1SCC(NC(=O)c2ccccc2)C1Cl (stereo not given),.,.,.,.,.,
COc1ccc(C2=NCC(=O)N(CC(=O)NCc3ccco3)c3sc4c(c32)CCCC4)cc1,.,.,.,.,.,
COC(=O)C1=C(c2ccc(OCc3ccccc3)cc2)C[C@@H]2CC[C@H]1N2C(=O)NCc1cccc(C(F)(F)F)c1,.,.,.,.,.,
Cc1cccc(C2=NCC(=O)N(CC(=O)NCc3ccco3)c3sc4c(c32)CCCC4)c1,.,77.3,.,.,.,
COc1ccc(CN2CCN(C(=O)Cc3ccccc3)CC2)cc1Br,.,.,.,.,.,
CCC(N)Cc1c[nH]c2ccccc12 (stereo not given),/,.,.,.,.,
COc1ccc(CN2C(=O)NC(=O)/C(=C/c3cc(OC)c(OC)c(OC)c3)C2=O)cc1,.,.,.,.,.,
O=C1NC(=O)C(=Cc2ccc(-c3ccccc3[N+](=O)[O-])o2)C(=O)N1,.,76.8,.,.,.,
Cc1ccccc1-n1c(O)c(C=Nc2ccc(N(C)C)cc2)c(=O)[nH]c1=O,60.7,.,.,.,.,
Cc1c2ccncc2c(C)c2c1[nH]c1ccccc12,66.7,.,.,.,.,
O=c1[nH]c(=S)[nH]c(O)c1N=Nc1ccc2c(c1)OCO2,74.9,.,.,.,.,
O=c1[nH]c(=S)[nH]c(O)c1N=Nc1ccc2c(c1)OCCO2,.,.,.,.,.,
CN1CCC(c2c[nH]c3ccc(O)cc23)CC1,/,.,.,/,.,
SMILES,AHR activator,SR-BI HDL uptake,FXN GAA850 act,JMJD2C inh,SR-BI DiI-HDL act,others
C=CCN1CCC2(C)c3cc(O)ccc3CC1C2C (stereo not given),.,.,.,.,.,
CN1CCc2nc3sc(C(=O)NC4CC4)c(N)c3cc2C1,55.4,.,.,.,.,
CC(C)=CCOc1c2occc2cc2ccc(=O)oc12,114.4,.,.,.,.,AHR act confirm=86.1;PXR act counter=77.9
O=C1NC(=O)C(=Cc2ccc(-c3cc(Cl)ccc3[N+](=O)[O-])o2)C(=O)N1,/,.,.,?,.,
CCn1cc(C(=O)c2cccs2)c2ccccc21,49.0,.,.,.,.,
c1ccc2c(c1)[nH]c1cnccc12,.,.,.,.,.,
N#Cc1ccccc1Cn1cc(C(=O)c2ccco2)c2ccccc21,.,.,.,.,.,
Cc1cccc(-n2c(O)c(/C=C3/C(c4ccccc4)=Nc4ccccc43)c(=O)[nH]c2=O)c1,76.4,/,.,.,/,
O=C1NC(=O)C(C(CC(=O)c2ccccc2)c2ccccc2)C(=O)N1 (stereo not given),.,.,.,53.1,.,
O=C(COc1ccccc1)c1cn(Cc2ccccc2)c2ccccc12,84.2,.,.,.,.,AHR act confirm=66.2;PXR act counter=103.4
O=[N+]([O-])c1ccc(NCc2ccc(Cl)cc2)c2ccncc12,65.4,.,.,.,.,
COc1ccc2oc3c(c2c1)NC(=O)CN=C3c1ccccc1,.,.,.,.,.,
Cc1cccc(N=Cc2c(O)n(-c3ccccc3C)c(=O)[nH]c2=O)c1,.,.,.,/,.,
NC(=O)Nc1ccc(C(=O)OCC(=O)Nc2ccc(Cl)cc2C(=O)c2ccccc2)cc1,93.3,.,.,.,.,AHR act confirm=.;PXR act counter=14.3
O=C(Cn1ncn2c(cc3cc(F)ccc32)c1=O)N1CCC2(CC1)OCCO2,.,.,.,.,.,
COc1ccccc1-n1c(CNCC2CCCO2)nc2ccccc2c1=O (stereo not given),81.3,.,.,.,.,AHR act confirm=48.4;PXR act counter=37.5
CN1CCN(c2ccc(N)cc2)CC1,.,.,.,.,.,
CN1OC[C@@H]2CN[C@H](c3ccc(Br)cc3)C[C@@H]21,/,/,.,/,/,
COc1ccc(CN2C(=O)NC(=O)/C(=C/c3ccc(OC)c(OC)c3OC)C2=O)cc1,.,.,.,.,379.8,
CC(N)Cc1c[nH]c2c1ccc1ccccc12 (stereo not given),48.8,.,.,.,.,
CN1CCc2nc(SCC(=O)OC(C)(C)C)c(C#N)cc2C1,.,.,.,.,.,
CCOC(=O)c1c(C)n(Cc2ccco2)c2ccc(O)cc12,47.2,.,.,.,.,
COc1cc(C(=O)Nc2ccc(Br)cc2C(=O)c2ccccc2)cc(OC)c1OC,.,81.0,.,.,.,
CN1CCN(c2ccc(C=O)cc2)CC1,.,.,.,59.1,.,
CC1CCCC(C)N1/N=C/c1c[nH]c2ccc(Br)cc12 (stereo not given),88.9,.,.,.,.,AHR act confirm=82.8;PXR act counter=59.7
C[C@]12CCC3[C@@H](CCC4=CC(=O)CC[C@@]43CO)C1CCC2=O (stereo not given in full),.,.,.,.,.,
